Test results as given in ChEMBL document CHEMBL4145524, “Chemoenzymatically synthesized GM3 analogues as potential therapeutic agents to recover nervous functionality after injury by inducing neurite outgrowth” (2018).
Calls of active or inactive are those of the source. The rule behind the calls is not given here.

Columns and labels:
PC-12 [1] = experiment: Induction of neuritogenesis in rat PC12 cells assessed as neurite bearing cells at 10 uM after 72 hrs by inverted microscopic analysis relative to control; assay type: functional
Outline: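 PC12 cells (ATCC; grown in DMEM, 10% heat-inactivated horse serum, 5% FBS, 37 °C, 5% CO2) seeded at 2×10^4/well on poly-L-lysine, attached 24 h, then 24 h in low-serum DMEM (1% horse serum, 0.5% FBS). Compound at 10 μM for 72 h, no NGF. Score cells with at least one neurite ≥2× cell-body diameter, ≥200 cells/sample; mean ± S.D., ≥3 repeats.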

PC-12 [2] = experiment: Induction of neuritogenesis in NGF-induced rat PC12 cells assessed as neurite bearing cells at 10 uM cotreated with 25 ng/ml NGF after 72 hrs by inverted microscopic analysis relative to control; assay type: functional
Outline: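 PC12 cells plated on poly-L-lysine-coated wells at 2×10^4/well, switched to DMEM with 1% horse serum and 0.5% FBS for 24 h, then given compound together with NGF 25 ng/ml for 72 h. Inverted microscopy. Percentage of cells bearing at least one neurite twice the cell-body diameter, over ≥200 cells per sample; mean ± S.D., at least three experiments.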

Compound	Activity (PC-12 [1])	Activity (PC-12 [2])
CCCCCCCCCCCCC/C=C/[C@@H](O)[C@H](CO[C@@H]1O[C@H](CO[C@]2(C(=O)O)C[C@H](O)[C@@H](NC(C)=O)[C@H]([C@@H](O)[C@H](O)CO)O2)[C@@H](O)[C@H](O)[C@H]1O)NC(=O)CCCCCCCCCCCCCCCCC	inactive	inactive
CCCCCCCCCCCCC/C=C/[C@@H](O)[C@H](CO[C@@H]1O[C@H](CO[C@]2(C(=O)O)C[C@H](O)[C@@H](NC(C)=O)[C@H]([C@@H](O)[C@H](O)CO)O2)[C@H](O)[C@H](O)[C@H]1O)NC(=O)CCCCCCCCCCCCCCCCC	inactive	inactive
CCCCCCCCCCCCC/C=C/[C@@H](O)[C@@H](N)CO[C@@H]1O[C@H](CO)[C@H](O)[C@H](O[C@]2(C(=O)O)C[C@H](O)[C@@H](NC(C)=O)[C@H]([C@@H](O)[C@H](O)CO)O2)[C@H]1O	6%	Active
CCCCCCCCCCCCC/C=C/[C@@H](O)[C@H](CO[C@@H]1O[C@H](CO)[C@@H](O[C@@H]2O[C@H](CO)[C@H](O)[C@H](O[C@]3(C(=O)O)C[C@H](O)[C@@H](NC(=O)CCl)[C@H]([C@@H](O)[C@H](O)CO)O3)[C@H]2O)[C@H](O)[C@H]1O)NC(=O)CCCCCCCCCCCCCCCCC	8%	inactive
CCCCCCCCCCCCC/C=C/[C@@H](O)[C@@H](N)CO[C@@H]1O[C@H](CO[C@]2(C(=O)O)C[C@H](O)[C@@H](NC(C)=O)[C@H]([C@@H](O)[C@H](O)CO)O2)[C@@H](O)[C@H](O)[C@H]1O	26%	>30%
CCCCCCCCCCCCC/C=C/[C@@H](O)[C@@H](N)CO[C@@H]1O[C@H](CO[C@]2(C(=O)O)C[C@H](O)[C@@H](NC(C)=O)[C@H]([C@@H](O)[C@H](O)CO)O2)[C@H](O)[C@H](O)[C@H]1O	9%	inactive
CCCCCCCCCCCCC/C=C/[C@@H](O)[C@H](CO[C@@H]1O[C@H](CO)[C@H](O)[C@H](O[C@]2(C(=O)O)C[C@H](O)[C@@H](NC(C)=O)[C@H]([C@@H](O)[C@H](O)CO)O2)[C@H]1O)NC(=O)CCCCCCCCCCCCCCCCC	inactive	inactive
